# Source: the M2OR odorant receptor database
# Key:
# Settings in all cases: stereoisomer not certain
# [1] = target: T1, UniProt Q8VGC6
# T1 sequence (whole entry): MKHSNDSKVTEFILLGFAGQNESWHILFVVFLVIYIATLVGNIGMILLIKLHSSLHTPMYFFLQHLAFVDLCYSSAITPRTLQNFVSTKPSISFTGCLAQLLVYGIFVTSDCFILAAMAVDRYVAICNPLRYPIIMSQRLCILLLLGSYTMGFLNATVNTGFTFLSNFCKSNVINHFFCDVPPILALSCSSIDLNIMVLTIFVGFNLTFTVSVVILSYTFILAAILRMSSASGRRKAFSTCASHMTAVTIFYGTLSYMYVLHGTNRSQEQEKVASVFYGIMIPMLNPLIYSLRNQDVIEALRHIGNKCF
# In short: (§1)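 Each entry records the cell line, G-protein, co-transfected protein and tags used. Methods varied with the source, often transient luciferase assays in mammalian cell lines. A receptor–molecule pair is called responsive (active) if the original authors judged its signal statistically different from baseline and non-responsive (inactive) otherwise.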
# [2] = target: T2, UniProt Q8VGD7
# T2 sequence (whole entry): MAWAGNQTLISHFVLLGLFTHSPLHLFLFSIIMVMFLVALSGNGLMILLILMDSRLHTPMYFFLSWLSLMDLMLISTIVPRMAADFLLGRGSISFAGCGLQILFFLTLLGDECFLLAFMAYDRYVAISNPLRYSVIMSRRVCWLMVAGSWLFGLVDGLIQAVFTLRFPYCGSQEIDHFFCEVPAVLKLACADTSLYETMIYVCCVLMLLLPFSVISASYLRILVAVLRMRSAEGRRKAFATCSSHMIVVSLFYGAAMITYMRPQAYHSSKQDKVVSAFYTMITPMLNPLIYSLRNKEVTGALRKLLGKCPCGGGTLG
# In short: as §1
# [3] = target: T3, UniProt Q8VGH1
# T3 sequence (whole entry): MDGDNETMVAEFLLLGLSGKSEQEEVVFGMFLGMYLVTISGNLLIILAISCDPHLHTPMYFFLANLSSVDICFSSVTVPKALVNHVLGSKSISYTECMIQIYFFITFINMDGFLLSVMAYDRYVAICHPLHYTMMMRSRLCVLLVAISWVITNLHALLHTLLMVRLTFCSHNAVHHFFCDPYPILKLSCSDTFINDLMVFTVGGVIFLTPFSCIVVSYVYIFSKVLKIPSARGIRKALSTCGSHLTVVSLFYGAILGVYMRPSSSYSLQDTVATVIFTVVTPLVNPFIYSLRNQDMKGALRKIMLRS
# In short: as §1
# [4] = target: T4, UniProt Q8VGJ1
# T4 sequence (whole entry): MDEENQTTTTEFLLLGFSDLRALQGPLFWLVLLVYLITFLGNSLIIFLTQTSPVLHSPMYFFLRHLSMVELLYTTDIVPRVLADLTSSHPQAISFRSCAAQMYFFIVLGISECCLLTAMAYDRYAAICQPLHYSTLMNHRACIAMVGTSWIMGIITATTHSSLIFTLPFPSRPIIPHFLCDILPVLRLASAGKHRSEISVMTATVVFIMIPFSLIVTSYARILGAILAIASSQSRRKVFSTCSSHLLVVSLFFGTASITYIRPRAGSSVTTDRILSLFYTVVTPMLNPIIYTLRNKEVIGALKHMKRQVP
# In short: as §1
# [5] = target: T5, UniProt Q8VGJ3
# T5 sequence (whole entry): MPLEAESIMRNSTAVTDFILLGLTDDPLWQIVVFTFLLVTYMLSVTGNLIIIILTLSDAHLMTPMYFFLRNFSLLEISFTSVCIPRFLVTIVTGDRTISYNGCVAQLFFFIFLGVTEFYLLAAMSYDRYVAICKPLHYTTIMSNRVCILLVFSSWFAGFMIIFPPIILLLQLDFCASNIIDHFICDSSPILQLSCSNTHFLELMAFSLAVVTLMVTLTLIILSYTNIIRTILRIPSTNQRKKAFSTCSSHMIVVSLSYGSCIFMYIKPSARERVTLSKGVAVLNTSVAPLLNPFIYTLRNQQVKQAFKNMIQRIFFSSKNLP
# In short: as §1
# [6] = target: T6, UniProt Q8VGJ5
# T6 sequence (whole entry): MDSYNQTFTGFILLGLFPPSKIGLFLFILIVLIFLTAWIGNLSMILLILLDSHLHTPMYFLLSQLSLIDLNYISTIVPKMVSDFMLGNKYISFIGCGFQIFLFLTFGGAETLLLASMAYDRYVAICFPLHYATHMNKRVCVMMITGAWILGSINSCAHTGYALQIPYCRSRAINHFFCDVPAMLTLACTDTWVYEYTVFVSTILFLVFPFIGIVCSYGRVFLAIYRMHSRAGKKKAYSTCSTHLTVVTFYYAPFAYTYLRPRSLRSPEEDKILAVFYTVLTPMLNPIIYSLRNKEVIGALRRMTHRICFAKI
# In short: as §1
# [7] = target: T7, UniProt Q8VGL0
# T7 sequence (whole entry): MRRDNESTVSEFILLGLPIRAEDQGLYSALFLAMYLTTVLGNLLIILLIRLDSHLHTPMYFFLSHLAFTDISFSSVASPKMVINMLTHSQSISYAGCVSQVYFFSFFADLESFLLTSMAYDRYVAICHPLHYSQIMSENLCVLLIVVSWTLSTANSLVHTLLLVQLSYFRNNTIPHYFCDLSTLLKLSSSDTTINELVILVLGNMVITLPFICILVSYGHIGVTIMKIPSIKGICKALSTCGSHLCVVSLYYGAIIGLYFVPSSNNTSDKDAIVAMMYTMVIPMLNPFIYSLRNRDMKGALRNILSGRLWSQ
# In short: as §1
# [8] = target: T8, UniProt Q8VGL7
# T8 sequence (whole entry): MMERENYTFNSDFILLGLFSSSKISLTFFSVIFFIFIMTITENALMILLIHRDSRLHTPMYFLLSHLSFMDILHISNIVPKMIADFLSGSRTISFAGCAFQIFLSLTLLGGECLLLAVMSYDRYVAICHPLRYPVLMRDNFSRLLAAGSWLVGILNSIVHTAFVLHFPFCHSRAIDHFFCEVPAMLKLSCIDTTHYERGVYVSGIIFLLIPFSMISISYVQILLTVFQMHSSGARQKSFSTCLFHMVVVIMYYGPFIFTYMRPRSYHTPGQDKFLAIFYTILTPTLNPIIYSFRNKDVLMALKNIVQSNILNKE
# In short: as §1
# [9] = target: T9, UniProt Q8VGM2
# T9 sequence (whole entry): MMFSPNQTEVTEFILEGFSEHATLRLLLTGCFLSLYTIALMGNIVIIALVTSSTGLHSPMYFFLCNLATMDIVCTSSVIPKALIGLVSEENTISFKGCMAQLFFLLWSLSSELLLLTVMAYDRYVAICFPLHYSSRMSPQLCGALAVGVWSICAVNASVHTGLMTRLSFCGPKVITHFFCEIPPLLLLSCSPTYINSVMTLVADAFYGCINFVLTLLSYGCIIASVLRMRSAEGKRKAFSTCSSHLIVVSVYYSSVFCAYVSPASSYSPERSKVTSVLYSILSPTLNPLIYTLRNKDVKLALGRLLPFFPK
# In short: as §1
# [10] = target: T10, UniProt Q8VGP6
# T10 sequence (whole entry): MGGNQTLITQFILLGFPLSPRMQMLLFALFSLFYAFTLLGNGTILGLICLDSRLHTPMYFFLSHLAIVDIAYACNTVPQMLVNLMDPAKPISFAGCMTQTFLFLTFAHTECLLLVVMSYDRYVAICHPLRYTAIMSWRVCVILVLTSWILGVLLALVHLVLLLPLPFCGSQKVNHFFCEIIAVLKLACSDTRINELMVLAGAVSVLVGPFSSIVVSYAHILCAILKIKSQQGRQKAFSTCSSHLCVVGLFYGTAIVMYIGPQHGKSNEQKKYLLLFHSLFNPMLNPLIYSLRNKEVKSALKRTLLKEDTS
# In short: as §1
# [11] = target: T11, UniProt Q8VGQ3
# T11 sequence (whole entry): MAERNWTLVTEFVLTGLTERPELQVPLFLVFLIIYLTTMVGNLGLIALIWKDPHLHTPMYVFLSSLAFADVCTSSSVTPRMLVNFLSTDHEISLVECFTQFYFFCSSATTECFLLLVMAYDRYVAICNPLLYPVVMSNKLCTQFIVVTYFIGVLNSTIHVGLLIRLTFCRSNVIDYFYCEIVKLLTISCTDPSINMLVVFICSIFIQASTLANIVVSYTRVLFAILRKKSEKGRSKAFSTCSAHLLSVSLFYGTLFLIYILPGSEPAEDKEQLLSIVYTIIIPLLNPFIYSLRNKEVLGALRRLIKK
# In short: as §1
# [12] = target: T12, UniProt Q8VGT4
# T12 sequence (whole entry): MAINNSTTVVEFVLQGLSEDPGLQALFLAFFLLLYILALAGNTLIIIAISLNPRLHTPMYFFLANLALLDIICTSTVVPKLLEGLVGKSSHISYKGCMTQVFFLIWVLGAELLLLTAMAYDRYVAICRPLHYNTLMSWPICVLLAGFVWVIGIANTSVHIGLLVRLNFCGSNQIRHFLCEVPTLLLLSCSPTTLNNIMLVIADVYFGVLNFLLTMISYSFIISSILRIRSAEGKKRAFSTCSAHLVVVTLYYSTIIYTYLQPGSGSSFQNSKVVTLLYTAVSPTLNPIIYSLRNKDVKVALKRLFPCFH
# In short: as §1
# [13] = target: T13, UniProt Q8VGU3
# T13 sequence (whole entry): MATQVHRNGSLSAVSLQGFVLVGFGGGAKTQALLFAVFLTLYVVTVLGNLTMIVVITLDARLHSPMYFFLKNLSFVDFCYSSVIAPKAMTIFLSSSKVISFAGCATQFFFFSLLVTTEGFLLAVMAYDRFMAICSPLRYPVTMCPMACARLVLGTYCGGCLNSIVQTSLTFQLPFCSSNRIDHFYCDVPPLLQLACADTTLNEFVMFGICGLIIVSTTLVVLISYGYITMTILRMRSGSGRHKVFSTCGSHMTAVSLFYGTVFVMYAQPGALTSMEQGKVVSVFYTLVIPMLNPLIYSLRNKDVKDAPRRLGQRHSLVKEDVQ
# In short: as §1
# [14] = target: T14, UniProt Q8VGV1
# T14 sequence (whole entry): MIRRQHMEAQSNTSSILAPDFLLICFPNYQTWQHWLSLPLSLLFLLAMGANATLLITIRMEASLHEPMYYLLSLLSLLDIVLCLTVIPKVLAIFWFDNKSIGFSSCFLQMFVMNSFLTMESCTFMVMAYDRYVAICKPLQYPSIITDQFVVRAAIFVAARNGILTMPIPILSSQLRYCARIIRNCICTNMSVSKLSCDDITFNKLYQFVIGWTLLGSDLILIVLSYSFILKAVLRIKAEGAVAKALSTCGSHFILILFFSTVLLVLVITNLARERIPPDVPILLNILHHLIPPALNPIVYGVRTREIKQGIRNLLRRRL
# In short: as §1
# [15] = target: T15, UniProt Q8VGV7
# T15 sequence (whole entry): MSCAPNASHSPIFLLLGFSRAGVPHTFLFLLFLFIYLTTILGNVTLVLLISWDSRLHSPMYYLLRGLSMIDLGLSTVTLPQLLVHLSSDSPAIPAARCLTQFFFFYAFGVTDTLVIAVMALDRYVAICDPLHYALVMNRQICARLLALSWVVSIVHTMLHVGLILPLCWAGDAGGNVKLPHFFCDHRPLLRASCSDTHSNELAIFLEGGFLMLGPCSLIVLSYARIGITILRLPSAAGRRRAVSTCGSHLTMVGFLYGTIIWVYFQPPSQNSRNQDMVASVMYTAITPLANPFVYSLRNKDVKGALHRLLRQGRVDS
# In short: as §1
# [16] = target: T16, UniProt Q8VGX3
# T16 sequence (whole entry): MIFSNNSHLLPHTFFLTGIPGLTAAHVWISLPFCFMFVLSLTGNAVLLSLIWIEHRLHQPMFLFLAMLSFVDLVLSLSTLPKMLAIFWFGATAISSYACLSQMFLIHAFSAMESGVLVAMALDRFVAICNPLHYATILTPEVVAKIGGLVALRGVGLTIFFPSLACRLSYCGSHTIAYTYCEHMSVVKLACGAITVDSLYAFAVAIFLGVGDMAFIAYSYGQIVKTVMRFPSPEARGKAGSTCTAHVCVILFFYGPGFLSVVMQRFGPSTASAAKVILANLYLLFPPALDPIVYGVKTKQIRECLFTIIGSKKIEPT
# In short: as §1
# [17] = target: T17, UniProt Q8VGX5
# T17 sequence (whole entry): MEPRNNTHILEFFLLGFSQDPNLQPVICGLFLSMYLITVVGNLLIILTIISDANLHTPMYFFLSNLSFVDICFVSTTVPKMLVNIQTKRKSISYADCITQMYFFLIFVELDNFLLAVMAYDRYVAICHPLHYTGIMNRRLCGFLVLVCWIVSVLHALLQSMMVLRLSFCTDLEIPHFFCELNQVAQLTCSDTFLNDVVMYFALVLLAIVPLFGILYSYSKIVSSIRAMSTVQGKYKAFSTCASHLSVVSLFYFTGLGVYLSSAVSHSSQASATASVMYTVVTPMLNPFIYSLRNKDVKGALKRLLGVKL
# In short: as §1
compound,measurement,setting,value
CCOC(=O)C(C)C,odorant receptor agonist call,[1],inactive
same,odorant receptor agonist call,[2],inactive
same,odorant receptor agonist call,[3],inactive
same,odorant receptor agonist call,[4],inactive
same,odorant receptor agonist call,[5],inactive
same,odorant receptor agonist call,[6],active
same,odorant receptor agonist call,[7],inactive
same,odorant receptor agonist call,[8],active
same,odorant receptor agonist call,[9],inactive
same,odorant receptor agonist call,[10],inactive
same,odorant receptor agonist call,[11],inactive
same,odorant receptor agonist call,[12],inactive
same,odorant receptor agonist call,[13],inactive
same,odorant receptor agonist call,[14],inactive
same,odorant receptor agonist call,[15],inactive
same,odorant receptor agonist call,[16],inactive
same,odorant receptor agonist call,[17],inactive
